Measured values: ChEMBL document CHEMBL3425463, “The quassinoid isobrucein B reduces inflammatory hyperalgesia and cytokine production by post-transcriptional modulation” (J Nat Prod, 2015)
Calls of active or inactive are those of the source. No cut-off for these calls is given here.

Experiments:
RAW264.7 [1] = experiment: Inhibition of luminescence emission in mouse RAW264.7 cells transfected with luciferase plasmid containing universal promoter PKG at 70 uM after 6 hrs by luciferase reporter gene assay; format: functional, cell-based
Summary of the method: (§1)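 RAW 264.7 cells (5 × 10^5/well) in RPMI-1640 with 2% FBS, transfected with a PGK-promoter luciferase plasmid (1 μg/well) for 6 h at 37 °C, 5% CO2. Then treated 6 h with drug, dexamethasone 1 mM, pyrrolidine dithiocarbamate 500 μM or cycloheximide 70 μM. Cells lysed in Tris/NaCl/Tween buffer, pH 7.5, and luminescence read.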

Mus musculus [2] = experiment: Inhibition of protein synthesis in carrageenan-induced mechanical inflammatory hyperalgesia male C57BL/6 mouse model assessed as inhibition of TNF production in inflamed tissue at 20 mg/kg, sc […] challenge and measured after 3 hrs by ELISA; format: functional, organism-based; set-up: dose 20 mg/kg
Mus musculus [3] = experiment: Inhibition of protein synthesis in carrageenan-induced mechanical inflammatory hyperalgesia male C57BL/6 mouse model assessed as inhibition of IL-1beta production in inflamed tissue at 20 mg/kg, sc […] challenge and measured after 3 hrs by ELISA; format: functional, organism-based; set-up: dose 20 mg/kg
RAW264.7 [4] = experiment: Antiinflammatory activity against mouse RAW264.7 cells assessed as reduction of LPS-induced TNF mRNA expression cells at 1 mM treated 30 mins before LPS challenge measured after 3 hrs by qRT-PCR analysis; format: functional, cell-based
Summary of the method: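 RAW 264.7 macrophages (1.5 × 10^6 cells/well) in supplemented RPMI-1640 were pretreated with vehicle, test compound or dexamethasone (1 mM) before LPS stimulation. Cells were lysed in TRIzol, and TNF mRNA was measured by quantitative real-time PCR with GAPDH primers. Stock in DMSO diluted in RPMI-1640, final DMSO ≤0.5%.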

RAW264.7 [5] = experiment: Inhibition of luminescence emission in mouse RAW264.7 cells transfected with luciferase plasmid containing universal promoter PKG at 1 mM after 6 hrs by luciferase reporter gene assay; format: functional, cell-based
Summary of the method: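 RAW 264.7 cells (5 × 10^5/well) in RPMI-1640 with 2% FBS were transfected with pmirGLO dual-luciferase plasmid (1 μg/well, PGK universal promoter) by FuGene 6 for 6 h at 37 °C, 5% CO2. Compound was added ([…] as printed) and incubated 6 h. Cells were lysed in TNT buffer, and luciferin luminescence was read. Controls: dexamethasone, PDTC, cycloheximide.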

RAW264.7 [6] = experiment: Inhibition of luminescence emission in mouse RAW264.7 cells transfected with luciferase plasmid containing universal promoter PKG at 500 uM after 6 hrs by luciferase reporter gene assay; format: functional, cell-based; summary of the method: as §1
RAW264.7 [7] = experiment: Inhibition of LPS-induced NF-kappaB activation in mouse RAW264.7 cells assessed as reduction luminescence emission at 0.001 to 10 uM pretreated 30 mins before LPS challenge measured after 4 hrs by luciferase reporter gene assay; format: cell-based
Summary of the method: (§2)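 RAW 264.7 NF-κB-luciferase reporter cells pretreated 30 min (0.001−10 μM) before stimulus: LPS 1 μg/mL, PGN 10 μg/mL, TNF 10 ng/mL or PMA 1 μg/mL. Cells lysed at 4 h; luciferin added, luminescence read. Expressed relative to stimulus alone set at 100%. Dexamethasone 1 mM control. n = 4–5.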

RAW264.7 [8] = experiment: Inhibition of PGN-induced NF-kappaB activation in mouse RAW264.7 cells assessed as reduction luminescence emission at 0.001 to 10 uM pretreated 30 mins before LPS challenge measured after 4 hrs by luciferase reporter gene assay; format: cell-based; summary of the method: as §2
RAW264.7 [9] = experiment: Inhibition of TNF-induced NF-kappaB activation in mouse RAW264.7 cells assessed as reduction luminescence emission at 0.001 to 10 uM pretreated 30 mins before LPS challenge measured after 4 hrs by luciferase reporter gene assay; format: cell-based; summary of the method: as §2
RAW264.7 [10] = experiment: Inhibition of PMA-induced NF-kappaB activation in mouse RAW264.7 cells assessed as reduction luminescence emission at 0.001 to 10 uM pretreated 30 mins before LPS challenge measured after 4 hrs by luciferase reporter gene assay; format: cell-based; summary of the method: as §2
RAW264.7 [11] = experiment: Inhibition of NF-kappaB-mediated IkappaBalpha degradation in LPS-induced mouse RAW264.7 cells at 10 uM treated 30 mins before LPS challenge by Western blot analysis; format: cell-based
Summary of the method: (§3)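 RAW 264.7 cells treated before LPS. Cytoplasmic and nuclear fractions made by hypotonic/high-salt (420 mM NaCl) lysis; Bradford protein assay; 12% SDS-PAGE. Blots: IκB-α (1:1000) on cytoplasmic and p65 (1:300) on nuclear extracts, ECL detection. Nucleophosmin and actin as fraction markers; bands normalized to medium control.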

RAW264.7 [12] = experiment: Inhibition of LPS-induced NF-kappaB p65 translocation into nucleus in mouse RAW264.7 cells at 10 uM treated 30 mins before LPS challenge by Western blot analysis; format: cell-based; summary of the method: as §3
RAW264.7 [13] = experiment: Antiinflammatory activity against mouse RAW264.7 cells assessed as reduction of LPS-induced TNF mRNA expression cells at 10 uM treated 30 mins before LPS challenge measured after 3 hrs by qRT-PCR analysis; format: functional, cell-based
RAW264.7 [14] = experiment: Inhibition of luminescence emission in mouse RAW264.7 cells transfected with luciferase plasmid containing universal promoter PKG at 0.1 to 10 uM after 6 hrs by luciferase reporter gene assay; format: functional, cell-based; summary of the method: as §1
Mus musculus [15] = experiment: Antihyperalgesic activity in sc dosed male C57BL/6 mouse assessed as reduction in carrageenan-induced mechanical inflammatory hyperalgesia […] and measured after 3 hrs; format: functional, organism-based
Mus musculus [16] = experiment: Antihyperalgesic activity in male C57BL/6 mouse assessed as reduction in carrageenan-induced mechanical inflammatory hyperalgesia at 5 mg/kg, […] and measured after 3 hrs; format: functional, organism-based; set-up: dose 5 mg/kg
Mus musculus [17] = experiment: Antiinflammatory activity in carrageenan-induced mechanical inflammatory hyperalgesia male C57BL/6 mouse model assessed as inhibition of IL-1beta production in inflamed tissue at 5 mg/kg, […] and measured after 3 hrs; format: functional, organism-based; set-up: dose 5 mg/kg
Mus musculus [18] = experiment: Antiinflammatory activity in carrageenan-induced mechanical inflammatory hyperalgesia male C57BL/6 mouse model assessed as inhibition of KC/CXCL1 production in inflamed tissue at 5 mg/kg, […] and measured after 3 hrs; format: functional, organism-based; set-up: dose 5 mg/kg
Mus musculus [19] = experiment: Antiinflammatory activity in carrageenan-induced mechanical inflammatory hyperalgesia male C57BL/6 mouse model assessed as inhibition of TNF level production in inflamed tissue at 5 mg/kg, […] and measured after 3 hrs; format: functional, organism-based; set-up: dose 5 mg/kg
RAW264.7 [20] = experiment: Antiinflammatory activity against mouse RAW264.7 cells assessed as reduction of LPS-induced TNF production compound pretreated 30 mins of LPS challenge measured after 4 hrs by ELISA; format: functional, cell-based
RAW264.7 [21] = experiment: Antiinflammatory activity against mouse RAW264.7 cells assessed as reduction of LPS-induced IL-1beta production compound pretreated 30 mins of LPS challenge measured after 4 hrs by ELISA; format: functional, cell-based
RAW264.7 [22] = experiment: Antiinflammatory activity against mouse RAW264.7 cells assessed as reduction of LPS-induced KC/CXCL1 production compound pretreated 30 mins of LPS challenge measured after 4 hrs by ELISA; format: functional, cell-based
[23] = tested on: peritoneal macrophages (Mus musculus); experiment: Cytotoxicity against mouse peritoneal macrophages assessed as cell viability at 0.001 to 10 uM pretreated 30 mins by MTT assay in presence of LPS

Q: `C[C@@H]1C[C@@H]([C@H](O)CC2CC(=O)NC(=O)C2)C(=O)[C@@H](C)C1` was tested. Which inhibition (RAW264.7 [1]) did it give?
A: Active

Q: What about the inhibition (Mus musculus [2]) of the same compound?
A: inactive

Q: What about the inhibition (Mus musculus [3]) of the same compound?
A: Active

Q: What does the source list for `C[C@@H]1C[C@H]2[C@@H]3CCC4=CC(=O)C=C[C@]4(C)[C@@]3(F)[C@@H](O)C[C@]2(C)[C@@]1(O)C(=O)CO`?
A: inhibition (RAW264.7 [4]): Active; inhibition (RAW264.7 [5]): inactive

Q: With `S=C(S)N1CCCC1` as the compound, how does the inhibition (RAW264.7 [6]) read?
A: inactive

Q: Which inhibition (RAW264.7 [7]) does the source give for `COC(=O)[C@@]12OC[C@]34[C@H]([C@@H](O)[C@@H]1O)[C@@]1(C)[C@H](O)C(=O)C=C(C)[C@@H]1C[C@H]3OC(=O)[C@H](OC(C)=O)[C@@H]24` [ISOBRUCEIN B] here?
A: Dose-dependent effect

Q: What about the inhibition (RAW264.7 [8]) of the same compound?
A: Dose-dependent effect

Q: What about the inhibition (RAW264.7 [9]) of the same compound?
A: Dose-dependent effect

Q: And the inhibition (RAW264.7 [10])?
A: Dose-dependent effect

Q: And the Activity (RAW264.7 [11])?
A: inactive

Q: And the Activity (RAW264.7 [12])?
A: inactive

Q: What about the inhibition (RAW264.7 [13]) of the same compound?
A: inactive

Q: What about the inhibition (RAW264.7 [14]) of the same compound?
A: Active

Q: And the Activity (Mus musculus [15])?
A: Dose-dependent effect

Q: And the inhibition (Mus musculus [16])?
A: Active

Q: What about the inhibition (Mus musculus [17]) of the same compound?
A: Active

Q: What about the inhibition (Mus musculus [18]) of the same compound?
A: Active

Q: And the inhibition (Mus musculus [19])?
A: inactive

Q: And the inhibition (RAW264.7 [20])?
A: Active

Q: What about the inhibition (RAW264.7 [21]) of the same compound?
A: Active

Q: And the inhibition (RAW264.7 [22])?
A: Active

Q: And the Activity [23]?
A: Non-toxic
